Compound activity deposited in PubChem BioAssay by NMMLSC.
Most compounds without a hit are left out; they make up all but 0.96% or so of the library.
RPL19A TOR yeast – yeast TOR pathway RPL19A-GFP modulation. percent response vs DMSO, % at 10 µM. S. cerevisiae RPL19A-GFP strain, flow cytometry, 3 h; hits give low values. 330,000 tested, 0.3% active;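 active = percent response vs DMSO below 50%; inconclusive = fewer than 70 events counted for the yeast strain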;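 also: median channel GFP fluorescence of the barcoded RPL19A-GFP strain; ratio of sample median GFP to plate DMSO average so 100% = DMSO; lower means less RPL19A-GFP as with rapamycin TOR inhibition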
T cell HTS – T cell immune modulation candidate | 2C CD8+ T cell-vesicle binding, flow cytometry; hits give low values | response (vesicle binding), % at 7 µM | 330,000 tested, 0.068% active | AID 2052;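 active = response, share of CD8 T cells binding vesicles, and their 90th percentile fluorescence all below set limits, cut at about 80% in these data, passing the limit was not always enough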;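 also: values below 100% mean blocked vesicle binding to the CD8+ T cells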
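Read-out – percent CD8+ FL2 mean versus row control · System – murine 2C transgenic CD8+ T lymphocytes · Times – 1.5 h cell–vesicle binding at 37 °C, then 20 min icy labelling · Control set – naked vesicles low, QL9 vesicles with vehicle high · Detection – cytometric PE anti-B7-1 and Alexa647 anti-CD8 signals after 1% paraformaldehyde fixation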
CIT2 TOR yeast – modulators of TOR pathway CIT2-GFP in S. cerevisiae. S. cerevisiae CIT2-GFP strain, flow cytometry, 3 h; 100 means same as DMSO wells. GFP response vs DMSO, % at 10 µM. 320,000 tested, 0.065% active;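 active = GFP response relative to DMSO above a set limit, near the screen mean plus 3 SD, cut at about 150% in these data; inconclusive = Fewer than 70 cells measured for a yeast strain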;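 also: ratio of well median GFP fluorescence to mean of DMSO wells on the plate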
AGP1-GFP MLPCN – modulators of TOR pathway AGP1-GFP in S. cerevisiae; S. cerevisiae AGP1-GFP multiplex flow cytometry, 3 h; GFP as percent of DMSO wells; GFP response vs DMSO, % at 10 µM; 320,000 tested, 0.02% active; AID 2066;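 active = GFP response relative to DMSO above a set limit, near screen average plus 3 SD, cut at about 150% in these data; inconclusive = fewer than 70 cells counted for the yeast strain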;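 also: median GFP channel fluorescence of the gated AGP1 strain per well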
MEP2 TOR yeast – alters MEP2-GFP fluorescence in TOR pathway yeast screen. GFP response vs DMSO, % at 10 µM. 330,000 tested, 0.51% active. S. cerevisiae MEP2-GFP strain, flow cytometry GFP, 3 h; 100% = DMSO control level;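 active = GFP response versus DMSO above a set limit, roughly screen mean plus 3 SD, cut at about 180% in these data; inconclusive = fewer than 70 cells counted for a yeast strain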;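 also: median GFP fluorescence of the barcode-gated MEP2-GFP cells per well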
LAP4 TOR yeast – yeast TOR pathway LAP4-GFP modulation | S. cerevisiae LAP4-GFP multiplex, flow cytometry GFP, 3 h; median GFP as percent of DMSO wells | GFP response vs DMSO, % at 10 µM | 320,000 tested, 0.34% active;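 active = GFP response vs DMSO above a set limit, about the screen mean plus 3 SD, cut at about 150% in these data; inconclusive = under 70 cell events counted for the yeast strain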
Starred values were filed as active, the others as inactive; i = inactive; ? = inconclusive; [ ] = dose if it differs, or a comment.

SMILES	RPL19A TOR yeast	T cell HTS	CIT2 TOR yeast	AGP1-GFP MLPCN	MEP2 TOR yeast	LAP4 TOR yeast
CCn1c(C)cc(O)c(C(=O)Nc2cccc(Cl)c2)c1=O	106.1	460.3	106.1	106.2	109.8	108.4
COc1ccc(C(=O)Oc2ccc(/C=N/NC(=O)c3ccccc3OC)cc2[N+](=O)[O-])cc1	102.2	385.6	105.1	99.9	195.4*	117.4
CCCc1cc(=O)[nH]c(SCC(=O)Nc2ccc(OC)c(S(=O)(=O)N3CCCCC3)c2)n1	97.2	264.9	93.0	104.2	101.5	103.8
COc1cc(OC)c(C(=O)OCC(=O)Nc2nnc(-c3ccccc3)o2)cc1OC	95.0	190.4	92.9	94.2	89.3	107.5
CC(C)(C)OC(=O)N1CCC(Cc2cc(-c3ccc(Cl)cc3)no2)(C(=O)O)CC1	92.2	178.0	66.6	73.5	91.7	115.3
Nc1ccc(CC2SC(=O)NC2=O)cc1 (configuration not stated)	50.8	432.5	?	?	415.7*[may fluoresce violet]	132.1
CCCCn1c(SCC(=O)Nc2sc3c(c2C(N)=O)CCC3)nnc1-c1ccccc1	15.7*[may fluoresce violet]	332.3	?	?	252.2*[may fluoresce violet]	79.1
CCOCCCN(C)C1CCN(C(=O)c2oc3ccccc3c2NC(=O)c2ccc(F)cc2)CC1	16.2*[may fluoresce violet]	359.0	?	?	168.5	66.4
CCCn1cc(CN2CCCC(C(=O)c3ccc4c(c3)OCO4)C2)c(C)n1 (configuration not stated)	101.8	113.4	107.8	108.1	102.6	90.4
CN(C)/C=C/C(=O)/C=C/c1cn(-c2ncc(C(F)(F)F)cc2Cl)c2ccccc12	41.5*[may fluoresce violet]	277.2	?	?	232.3*[may fluoresce violet]	82.2
Nc1nc(COC(=O)C2CC(=O)N(CCc3ccccc3)C2)nc(Nc2ccccc2)n1 (configuration not stated)	95.3	297.9	88.3	94.6	98.7	99.2
CSc1nnc(C)c(=O)n1COC(=O)COc1ccc(Cl)cc1	101.4	397.2	106.9	102.9	114.3	103.6
CS(=O)(=O)N(CCc1ccccc1)CC(=O)N1CCCC1	42.8*[may fluoresce violet]	151.0	?	?	?	?
O=C(NCCc1ccccc1)C(c1ccccc1)N(C(=O)c1csnn1)C1CC1 (configuration not stated)	102.3	450.2	103.3	107.9	110.2	109.7
Cn1ccnc1C(OC(=O)c1ccccc1)C(F)(F)F (configuration not stated)	100.3	856.1	93.7	98.1	101.6	104.1
Cc1ccc(C(=O)COC(=O)COc2ccccc2[N+](=O)[O-])s1	98.2	964.2	97.3	98.7	101.1	103.7
COc1ccc(-c2csc(N(CC(C)C)C(=O)c3ccco3)n2)cc1	109.7	174.3	99.7	150.4*	106.1	99.7
CCC(=O)NC(=S)NNC(=O)c1ccc(OC)cc1	99.2	321.5	104.0	114.0	103.1	105.0
COC(=O)c1ccc(COc2ccc(-c3nnn(CC(N)=O)n3)cc2)cc1	97.4	0.0*	94.2	99.7	90.7	97.4
O=C(NCC(c1ccc(F)cc1)N1CCOCC1)c1cc(F)c(F)c(F)c1F (configuration not stated)	104.6	488.0	171.4*	77.7	155.1	76.9
CCOCCCn1c(=NC(=O)c2cccnc2)c(C(=O)OCC)cc2c(=O)n3ccccc3nc21	42.7*[may fluoresce violet]	598.2	?	24.2	196.5*[may fluoresce violet]	100.4
COc1ccc(S(N)(=O)=O)cc1C(=O)OCCCC(=O)c1ccccc1	100.0	688.6	96.7	99.0	95.7	98.3
COc1ccc(-n2nc3c(c2NC(=O)C2CC(=O)N(c4ccccc4)C2)CS(=O)(=O)C3)cc1 (configuration not stated)	106.9	602.8	105.4	100.2	100.6	79.4
COc1cc(NC(=O)CN2CCN(CC(=O)Nc3ccccc3OC)CC2)cc(OC)c1	107.8	8.2	110.6	106.3	109.3	98.5
O=C(Nc1c(F)cccc1F)c1ccc(-n2cncn2)nc1	64.5	154.7	?	25.0	232.8*[may fluoresce violet]	67.7
Cc1ccccc1C(=O)NNC(=S)NC(=O)COc1ccccc1	106.0	307.5	89.8	91.7	101.8	145.7
CN1CCN(C(=O)CC2C(=O)NCCN2Cc2ccc(-c3ccccc3)cc2)CC1 (configuration not stated)	81.2	276.6	108.9	109.9	258.8*	163.1*
